STK33 kinase inh: human STK33 kinase inhibition; Q9BYT3; purified STK33, MBP phosphorylation, ADP-Glo luminescence; inhibition, % at 10 µM; actives 0.073% (n = 320,000); AID 2661;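 active = inhibition at or above 25%, using the most active replicate where run in duplicate; inactive = inhibition below 25%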
Target sequence (Q9BYT3 whole entry, looked up): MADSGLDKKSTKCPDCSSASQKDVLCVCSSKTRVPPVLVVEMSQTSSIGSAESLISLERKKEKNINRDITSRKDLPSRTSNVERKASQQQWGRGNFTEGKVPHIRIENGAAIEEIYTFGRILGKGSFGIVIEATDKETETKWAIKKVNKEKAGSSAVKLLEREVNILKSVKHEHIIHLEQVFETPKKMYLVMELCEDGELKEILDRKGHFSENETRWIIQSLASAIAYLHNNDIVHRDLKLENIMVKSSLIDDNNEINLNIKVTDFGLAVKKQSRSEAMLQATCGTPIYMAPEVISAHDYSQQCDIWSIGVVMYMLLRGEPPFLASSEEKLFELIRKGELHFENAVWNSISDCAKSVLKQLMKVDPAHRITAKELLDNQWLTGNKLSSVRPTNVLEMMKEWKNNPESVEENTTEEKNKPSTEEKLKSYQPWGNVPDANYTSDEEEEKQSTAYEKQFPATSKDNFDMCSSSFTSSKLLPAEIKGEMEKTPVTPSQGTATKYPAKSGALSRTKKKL
procasp7 counter: counter-screen for procaspase-3 activators: activators of human procaspase-7; recombinant procaspase-7, Ac-DEVD-pNA absorbance 405 nm; D23A/D198A/D206A triple mutant, cannot self-cleave; scale: DMSO 0, 5 µM enzyme 100; activation, % at 8.5 µM; actives 0.093% (n = 330,000);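 active = percent activation above the screen-wide mean plus 3 SD, cut at about 25% in these data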
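Replicates: singlicate. Assay system: Procaspase-7 triple mutant (PC-7 D3A). Signal: 405 nm absorbance of p-nitroaniline. Times: 1 h preincubation, 2 h reaction. Buffer or medium: Zinc-free HEPES pH 7.4 with 300 mM NaCl, 0.01% Triton X-100. Also added: DEVD-pNA substrate. Benchmarks: DMSO wells as 0%, DMSO with 5 µM added PC-7 as 100%.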
GSK3 alpha inh: inhibitors of human GSK-3 alpha kinase | P49840 | ADP-Glo luminescence, 60 min | inhibition, % at 10 µM | actives 0.1% (n = 320,000) | AID 2650;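 active = more than half of replicates show inhibition above 20%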;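 note: GST-tagged GSK-3 alpha with peptide substrate and 25 µM ATP; 0% = DMSO neutral wells and 100% = GW8510 positive control wells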
Bfl-1 A1 inh: inhibitors of the anti-apoptotic protein A1, read as caspase activation | MEF A1-2A-BIM cells, Caspase-Glo 3/7 luminescence, 3 h; percent of clofoctol response, vehicle zero | caspase activation, % (concentration not given with the values) | actives 0.066% (n = 330,000) | AID 2462;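 active = over half of replicate activation scores above 10%, or exactly half above 10 with the replicate mean above 10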
GSK3beta inhib: human GSK3beta kinase inhibition; P49841; actives 0.038% (n = 300,000); activity score (negative = inhibition), % at 10 µM; GST-GSK3beta kinase, ADP-Glo luminescence, 60 min; active compounds read low; AID 2097;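 active = more than half of replicate wells score below -50%, meaning over 50% inhibition versus plate controls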;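 note: 0% = median DMSO wells and -100% = median GW8510 positive control wells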
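Test system: GST-fused GSK3beta enzyme, cell-free | Quantity: 1.6 ng GST-GSK3beta enzyme per well | Reagent: 25 µM ATP with peptide substrate | Schedule: 60 min enzyme reaction, room temperature | Signal: Luminescent ADP-Glo measurement of ADP formed | Read-out basis: Score relative to plate controls | Control set: DMSO and 20 µM GW8510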
proCasp3 act: procaspase-3 (human) activation. recombinant procaspase-3 D3A, Ac-DEVD-pNA absorbance 405 nm. activation, % at 8.5 µM. actives 0.11% (n = 330,000). AID 463141;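 active = activation above the mean of all tested compounds plus 3 SD, cut at about 21% in these data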;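 note: 0% = DMSO alone and 100% = DMSO wells spiked with extra 5 µM PC-3 D3A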
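Test system: Procaspase-3 D3A mutant; medium: Zinc-free HEPES/NaCl buffer with 0.01% Triton X-100 at pH 7.4; reagent: DEVD-pNA substrate; doses: one concentration, 8.5 µM nominal, 0.8% DMSO; times: 1 h preincubation plus 2 h reaction at 25 °C; signal: Epi-absorbance at 405 nm of released p-nitroaniline, 0 and 120 min; replicates: singlicate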
procasp7 triplic: counter-screen for procaspase-3 activators: activators of human procaspase-7; shares compounds with proCasp3 act; 210 tested, under 10 active; recombinant procaspase-7, Ac-DEVD-pNA absorbance; asp23/198/206-to-Ala mutant, cannot self-cleave; activation, % at 8.5 µM;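 active = mean activation above a set limit taken from an earlier procaspase-7 screen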;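 note: 0% = DMSO wells and 100% = DMSO plus 5 µM procaspase-7 enzyme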
procasp3 conf: confirmation of human procaspase-3 activators; shares compounds with proCasp3 act; recombinant PC-3 D3A, Ac-DEVD-pNA absorbance 405 nm; 100% is higher-enzyme control; actives 10% (n = 210); activation, % at 8.5 µM; AID 488954;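 active = mean activation above a set limit carried over from the earlier primary screen, cut at about 22% in these data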
The depositor's hits bear a star; / = no result shown. Rows were chosen to be rich in hits. Some 0.38% of all compounds tested hit in one or more screens of this group.

SMILES | STK33 kinase inh | procasp7 counter | GSK3 alpha inh | Bfl-1 A1 inh | GSK3beta inhib | proCasp3 act | procasp7 triplic | procasp3 conf
CN(C)/C=N/C1=C(C#N)C(c2ccc(Br)cc2)c2ccc3ccccc3c2O1 (centres undefined) | 1.1 | 13.5 | -3.3 | -0.1 | 0.7 | 28.7* | -22.0 | -9.7
CCCCn1c(/C=C/c2ccco2)nc2ccccc21 | 0.3 | -6.5 | -1.3 | -0.2 | 4.3 | -1.7 | / | /
CCN(CC)S(=O)(=O)c1ccc2c(c1)c(=O)c(C(=O)N1CCOCC1)cn2C | -0.1 | 7.0 | -0.9 | 0.1 | -0.6 | 45.9* | 2.5 | 1.1
Cc1cc(N/N=C/c2ccc(N(C)C)cc2)c2ccccc2n1 | 0.3 | 23.8 | 1.5 | 0.5 | 3.2 | 28.1* | -4.4 | -5.5
COc1cc(/C=C/C(=O)O)ccc1O | 7.5 | -5.8 | 1.6 | -0.6 | -1.6 | 7.9 | / | /
COc1ccc(NC(=O)CC2C(=O)N(C)C(=S)N2Cc2ccncc2)cc1 (centres undefined) | -1.1 | 8.9 | -0.3 | 0.1 | 0.1 | -2.6 | / | /
CCC(=O)c1ccc(OCC(=O)c2ccc3c(c2)NC(=O)CO3)cc1 | -1.1 | 4.3 | -1.2 | -0.8 | 0.4 | 23.3* | 4.1 | 3.5
CCC/C(O)=C1\C(=O)CC(c2ccccc2)CC1=NCCc1c(C)[nH]c2ccc(C)cc12 (centres undefined) | 1.0 | -5.9 | -2.0 | 1.0 | -1.1 | 5.5 | / | /
Cc1cccc(N2C(=O)C3CCC(c4ccccc4)CC3C2=O)c1 (centres undefined) | / | -3.5 | / | 0.4 | 2.1 | 6.5 | / | /
CCC(C)NC(=O)CNC(=O)c1nn(-c2ccc(OC)c(Cl)c2)c(=O)c2ccccc12 (centres undefined) | 0.5 | 2.6 | -2.2 | -0.6 | 3.9 | 21.7* | 3.3 | 2.8
Cc1cc2nn(-c3cccc4ccccc34)nc2cc1N | -3.2 | 5.0 | 2.8 | 0.1 | 4.2 | 21.6* | 5.4 | 24.5*
COc1ccccc1CNS(=O)(=O)c1c(C(=O)N2CCCC2)c(C)n(C)c1C | -1.4 | -3.8 | -2.4 | -0.6 | 4.4 | -2.9 | / | /
CC(=O)Oc1ccc(-c2cc3c(OC(C)=O)cc(OC(C)=O)cc3oc2=O)cc1 | -1.1 | 8.9 | -1.9 | -2.6 | -1.6 | 51.7* | -20.5 | -14.4
O=C(CSc1nnnn1-c1ccccc1)Nc1ccc(Cl)cc1 | -1.7 | 13.0 | -1.7 | 0.7 | 1.3 | 27.2* | 0.8 | 4.0
c1ccc(C2=NN(c3ccccc3)C(c3ccco3)C2)cc1 (centres undefined) | 0.2 | 23.9 | 1.1 | 0.3 | 3.0 | 26.2* | -20.2 | -15.2
COc1ccccc1[C@@H]1C(c2cccc(C)c2)=NN(c2ccccc2)[C@H]1C(=O)N1CCOC1=O | -0.8 | 18.1 | -2.3 | 0.9 | -0.2 | 24.2* | -22.4 | -14.7
Cn1c(N)nc2nc(CCc3ccccc3)c(=O)[nH]c2c1=O | -1.1 | 6.4 | -1.7 | -0.1 | 0.3 | 21.8* | -22.3 | -14.3
O=C(O)c1nn(CCOc2ccccc2F)c(=O)c2ccccc12 | 1.5 | 6.3 | -2.0 | -0.7 | 1.3 | 21.5* | 0.1 | 3.0
O=C(NC(=S)NC1CCS(=O)(=O)C1)c1ccccc1 (centres undefined) | -0.7 | 0.2 | -0.8 | 0.6 | 0.3 | 4.4 | / | /
O=[N+]([O-])c1cccc(-c2ccc(CN3CCN(c4ccccc4)CC3)o2)c1 | -1.6 | -4.2 | -0.6 | 0.4 | 1.0 | 22.8* | -4.3 | 1.8
CCOc1ccc(/C=C/C(=O)N(CC)CC(=O)Nc2ccc3c(c2)OCCO3)cc1OCC | -1.0 | -0.9 | -0.9 | -0.6 | 0.2 | 1.3 | / | /
COc1ccc(C(=O)/C=C/Nc2ccc(S(=O)(=O)Nc3cc(OC)nc(OC)n3)cc2)c(OC)c1 | -0.5 | -4.2 | 17.6 | -0.1 | 1.3 | -4.4 | / | /

Screening data as filed in PubChem.
